# Source: paper PMC4364388 (Biochimica et biophysica acta, 2015)
# Several values for one entry are separate records, joined by “and”; a condition that tells them apart may be missing. Identical values can stand only once. Like-named read-outs stand apart in the source and are kept apart here.
# Key:
# rat UT-A1 [1] = target: T1, rat UT-A1 (Rattus norvegicus, UniProt Q62668); assay: UT-A1 inhibition assay; assay type: cell-based; settings: for IC50: UT-A1 IC50, MDCK cells expressing rat UT-A1, YFP and AQP1, 20 min incubation; for Selectivity for UT-A1 vs. UT-B inhibition: comparison of IC50 values for UT-A1 and UT-B
# T1 sequence (Q62668 1-929): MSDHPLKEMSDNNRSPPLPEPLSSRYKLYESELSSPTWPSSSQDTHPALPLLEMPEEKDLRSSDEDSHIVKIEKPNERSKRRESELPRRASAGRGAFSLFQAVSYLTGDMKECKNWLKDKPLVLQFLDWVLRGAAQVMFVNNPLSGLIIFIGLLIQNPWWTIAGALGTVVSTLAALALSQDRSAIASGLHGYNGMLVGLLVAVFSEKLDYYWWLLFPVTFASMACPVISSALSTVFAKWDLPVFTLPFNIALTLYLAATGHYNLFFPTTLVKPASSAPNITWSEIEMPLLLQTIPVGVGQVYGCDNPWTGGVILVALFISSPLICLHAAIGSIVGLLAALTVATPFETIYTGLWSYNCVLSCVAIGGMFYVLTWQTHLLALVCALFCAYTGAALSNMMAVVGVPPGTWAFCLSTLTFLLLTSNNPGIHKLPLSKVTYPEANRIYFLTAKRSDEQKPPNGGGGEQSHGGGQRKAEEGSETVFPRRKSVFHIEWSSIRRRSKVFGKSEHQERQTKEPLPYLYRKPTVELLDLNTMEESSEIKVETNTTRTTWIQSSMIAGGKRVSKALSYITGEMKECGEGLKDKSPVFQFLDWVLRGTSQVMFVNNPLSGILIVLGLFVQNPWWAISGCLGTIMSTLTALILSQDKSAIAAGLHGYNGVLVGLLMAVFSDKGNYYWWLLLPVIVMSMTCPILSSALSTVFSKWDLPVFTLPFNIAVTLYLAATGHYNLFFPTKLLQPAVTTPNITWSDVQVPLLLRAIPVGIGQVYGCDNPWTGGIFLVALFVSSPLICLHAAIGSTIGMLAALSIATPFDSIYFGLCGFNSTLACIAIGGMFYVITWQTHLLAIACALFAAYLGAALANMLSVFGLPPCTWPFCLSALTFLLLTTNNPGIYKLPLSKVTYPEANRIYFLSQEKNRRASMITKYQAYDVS
# rat UT-B [2] = target: T2, rat UT-B (Rattus norvegicus, UniProt P97689); assay: UT-B inhibition, erythrocyte lysis assay; assay type: cell-based; settings: for IC50: 15 min incubation
# T2 sequence (P97689 1-384): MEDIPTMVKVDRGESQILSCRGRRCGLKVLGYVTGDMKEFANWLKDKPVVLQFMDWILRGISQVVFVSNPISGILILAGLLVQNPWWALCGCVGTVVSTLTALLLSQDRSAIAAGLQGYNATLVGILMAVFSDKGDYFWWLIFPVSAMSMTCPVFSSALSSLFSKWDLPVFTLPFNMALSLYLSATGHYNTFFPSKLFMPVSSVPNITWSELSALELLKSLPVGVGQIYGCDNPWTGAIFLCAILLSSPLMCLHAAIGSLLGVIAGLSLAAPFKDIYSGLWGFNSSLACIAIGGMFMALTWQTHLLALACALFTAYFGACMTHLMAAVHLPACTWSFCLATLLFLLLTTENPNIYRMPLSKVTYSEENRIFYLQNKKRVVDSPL
# Water solubility = assay type: physicochemical
# rat UT-B [3] = target: T2, rat UT-B; settings: read-out: UT-B IC50; earlier finding; cited from earlier work
# rat UT-A1 [4] = target: T1, rat UT-A1; settings: read-out: UT-A1 IC50; earlier finding; cited from earlier work
# rats = settings: listed as DMTU; cited from earlier work
# MDCK cells = assay: Cytotoxicity to MDCK cells; assay type: cell-based, canine; settings: at solubility limit
# rat UT-A1 [5] = target: T1, rat UT-A1; assay: Functional studies of UT-A1 inhibition; assay type: cell-based
# Outline: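 MDCK cells stably co-expressing rat UT-A1, YFP-H148Q/V163S and human AQP1 were plated 24 h before assay. Reversibility: 15 min with 0.2 mM test compound, two PBS washes, then assay. Kinetics: 0.2 mM added at varied times before assay. Urea dependence: concentration-response at 80–1,600 mM urea gradients. Read-out was YFP fluorescence 7 s after urea addition, normalised to negative and positive controls.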
# [6] = UT-B IC50, rat erythrocyte lysis assay
# [7] = read-out: UT-B IC50, rat erythrocyte lysis assay
molecule,measurement,setting,value
"CN(C)C(=S)N(C)C [Compound 5, Tetramethylthiourea]",UT-A1 inhibition activity (in words),rat UT-A1 [1],inactive
same,IC50,rat UT-A1 [1],> 25000 µM
same,UT-B inhibition activity (in words),rat UT-B [2],inactive
same,IC50,rat UT-B [2]; [6],> 25000 µM
"NC(=S)c1cccnc1 [Compound 27, thionicotinamide]",IC50,rat UT-A1 [1],> 25000 µM
same,IC50,rat UT-B [2]; [6],10000 ± 2000 µM
"NC(=S)c1ccncc1 [Compound 26, thioisonicotinamide]",Selectivity for UT-A1 vs. UT-B inhibition,rat UT-A1 [1],selective for UT-B over UT-A1
same,IC50,rat UT-B [2]; [7],2800 ± 500 µM
cyclohexylthiourea [Compound 12],UT-A1 inhibition activity (in words),rat UT-A1 [1],potencies comparable to DMTU
same,UT-B inhibition activity (in words),rat UT-B [2],potencies comparable to DMTU
same,IC50,rat UT-B [2]; [7],5200 ± 600 µM
NC(N)=S [Compound 2],UT-A1 inhibition activity (in words),rat UT-A1 [1],significant loss of UT-A1 and UT-B inhibition activity
same,UT-B inhibition activity (in words),rat UT-B [2],significant loss of UT-A1 and UT-B inhibition activity
same,IC50,rat UT-B [2]; [7],> 25000 µM
"CNC(=S)NC [Compound 1, N, N′-dimethylthiourea]",Water solubility,Water solubility,7900 mM
same,Solubility in saline,Water solubility; saline,> 50 mg/mL
same,IC50,rat UT-B [2]; [7],3900 ± 600 µM
same,IC50,rat UT-B [3],2000 to 3000 µM
same,IC50,rat UT-A1 [4],2000 to 3000 µM
same,Diuretic action,rats,reduce urinary osmolality in rats and produce a salt-sparing diuresis
NC(=S)c1ccncc1 [thioisonicotinamide],Selectivity for UT-A1 vs. UT-B inhibition,rat UT-A1 [1],UT-B selective
same,IC50,rat UT-B [2]; [7],2800 µM
"CNC(=O)NC [Compound 3, dimethylurea]",UT-A1 inhibition activity (in words),rat UT-A1 [1],loss of activity
same,UT-B inhibition activity (in words),rat UT-B [2],loss of activity
same,IC50,rat UT-B [2]; [7],14000 ± 2000 µM
"NC(=S)Nc1ccc(Cl)c(Cl)c1 [Compound 21, 3,4-dichlorophenylthiourea]",IC50,rat UT-A1 [1],1500 ± 400 µM
same,IC50,rat UT-B [2]; [6],400 ± 100 µM
"NC(=S)Nc1cccc([N+](=O)[O-])c1 [Compound 32, 3-nitrophenylthiourea]",solubility,Water solubility; water,0.64 mM
same,IC50 improvement relative to 18,rat UT-A1 [1],~6 fold
same,IC50,rat UT-A1 [1],~200 µM and 200 µM
same,Selectivity for UT-A1 vs. UT-B inhibition,rat UT-A1 [1],non-selective
same,IC50,rat UT-B [2]; [6],~200 µM and 200 µM
same,Cytotoxicity to MDCK cells,MDCK cells,no cytotoxicity
same,Kinetics of UT-A1 inhibition,rat UT-A1 [5]; 0.2 mM added at different times prior to assay,very rapid
same,Reversibility of UT-A1 inhibition,"rat UT-A1 [5]; 0.2 mM, 15 min incubation, washed twice",fully reversible
same,Inhibition mechanism from urea concentration-dependence of IC50,"rat UT-A1 [5]; urea gradients 80 to 1,600 mM",competitive inhibition mechanism
"NC(=S)Nc1ccccc1 [Compound 9, phenylthiourea]",UT-A1 inhibition activity (in words),rat UT-A1 [1],potencies comparable to DMTU
same,IC50,rat UT-A1 [1],8800 ± 300 µM
same,UT-B inhibition activity (in words),rat UT-B [2],potencies comparable to DMTU
same,IC50,rat UT-B [2]; [6],14000 ± 1000 µM
"NC(=S)Nc1ccc([N+](=O)[O-])cc1 [Compound 18, 4-nitrophenylthiourea]",IC50,rat UT-A1 [1],1300 ± 300 µM
same,Selectivity for UT-A1 vs. UT-B inhibition,rat UT-A1 [1],UT-A1 selective
same,IC50,rat UT-B [2]; [6],10000 ± 1000 µM
